# Measurements gathered from unrelated publications.
# Lines come from different studies, so protocols differ.
# Effect on: cell growth or viability
Structure (SMILES),cell line,method,tested at,time,endpoint,value
C[C@@H]1COCCN1c1cc(C2([S@](C)(=N)=O)CC2)nc(-c2cc[nH]c3nccc2-3)n1,CT26,ATP luminescence,,24 h,IC50,27600 nM
NCCC(=O)Nc1ccccc1/N=c1\cc(-c2ccc3nc(N)oc3c2)oc2ccc(F)cc12,MOLM-13,CCK-8,1 µM,,inhibition,69.8%
C(=N\Nc1cc(N/N=C/c2ccc3ccccc3n2)ncn1)/c1ccc2ccccc2n1,Bel-7402,MTT,,48 h,IC50,34000 nM
NCCC(=O)Nc1ccccc1/N=c1\cc(-c2ccc3nc(N)oc3c2)oc2ccc(O)cc12,MOLM-13,CCK-8,1 µM,,inhibition,47.1%
CCCCCCCCCCCCCCCCCCOc1ccccc1CC(=O)OCC[N+](C)(C)C,NCI-H23,SRB,10 µM,,inhibition,59.8%
N[C@@H](CO)C(=O)Nc1ccccc1/N=c1\cc(-c2ccc3c(c2)OCO3)oc2ccccc12,MOLM-13,CCK-8,1 µM,,inhibition,8.02%
Cc1cnc(CNC(=O)c2c(=O)c3ccc(N4CCCN(C)CC4)nc3n3c2sc2ccccc23)cn1,C6661,MTS,,72 h,IC50,500 nM
CCCCCCCCCCCCCCCCCCOc1cccc(CC(=O)OCC[N+]2(C)CCOCC2)c1,NCI-H23,SRB,10 µM,,inhibition,4.14%
NCC(=O)Nc1ccccc1/N=c1\cc(-c2ccc3c(c2)OCCO3)oc2cc(F)ccc12,MOLM-13,CCK-8,1 µM,,inhibition,5.06%
C#Cc1cccc(Nc2ncnc3cc(OCCOC)c(OCCOC)cc23)c1,Bel-7402,MTT,,48 h,IC50,> 20000 nM
NCCC(=O)Nc1ccc(/N=c2\cc(-c3ccc4c(c3)OCO4)oc3ccccc23)cc1,MOLM-13,CCK-8,1 µM,,inhibition,3.6%
Cc1cc(=O)oc2cc(OCCCCSC#N)ccc12,SW1573,SRB,,,GI50,630 nM
CCCCCCCCCCCCCCCCCCOc1ccccc1CC(=O)OCCC[N+](C)(C)C,NCI-H23,SRB,10 µM,,inhibition,53.6%
O=C(C[C@@H](C(F)F)n1ccc(F)n1)N1CCC(O)(Cn2cnc3c(cnn3-c3ccc(F)cc3)c2=O)CC1,CHP-212,SRB,27.43 nM,,viability,72.4%
NCCC(=O)Nc1ccccc1/N=c1\cc(-c2ccc3nc(N)oc3c2)oc2cc(O)ccc12,MOLM-13,CCK-8,1 µM,,inhibition,3.71%
CC(=O)O[C@H]1C(=O)[C@@]2(C)[C@H]([C@H](OC(=O)c3ccccc3)[C@]3(O)C[C@H](OC(=O)[C@H](O)[C@@H](NC(=O)c4ccccc4)c4ccccc4)C(C)=C1C3(C)C)[C@]1(OC(C)=O)CO[C@@H]1C[C@@H]2O,CHP-212,SRB,0.1235 µM,,viability,21.3%
CCCCCCCCCCCCCCCCCCOc1cccc(CC(=O)OCC[N+](C)(C)C)c1,NCI-H23,SRB,10 µM,,inhibition,11%
COc1cccc2c1C(=O)c1c(O)c3c(c(O)c1C2=O)C[C@@](O)(C(=O)CO)C[C@@H]3O[C@H]1C[C@H](N)[C@H](O)[C@H](C)O1,CHP-212,SRB,3.333 µM,,viability,2.6%
O=C(N[C@@H](CSCc1ccc([N+](=O)[O-])cc1)C(=O)NO)c1ccccc1,NCI-H1573,MTT,,48 h,IC50,2370 nM
CC(C)C[C@H](NC(=O)[C@H](Cc1ccccc1)NC(=O)c1cnccn1)B(O)O,CHP-212,SRB,4.572 nM,,viability,93.9%
CCc1nc(C(N)=O)c(Nc2ccc(N3CCC(N4CCN(C)CC4)CC3)c(OC)c2)nc1NC1CCOCC1,MOLM-13,,,72 h,GI50,32 nM
